Out of some 300,000 compounds screened, about 4,400 (1.5%) were called active. This is one part of a sample in which actives are shown more often than they occur. Unmarked numbers belong to inactive results.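 Rule for the calls: active = mean inhibition across valid replicates above about 55% (limit read from the data); inconclusive = mean below that limit but half or more replicates reach it; inactive = mean below it, under half of replicates reach it.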
Assay: Trypanosoma cruzi replication blockers in host cells – luminescence, NIH3T3 host cells, primary screen (AID 1885);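 note: signal also drops with host cell toxicity which is not excluded here; 0% = plate median of DMSO wells and 100% = zero luminescence signal; higher percent means less beta-gal luminescence so fewer parasites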
Settings: T. cruzi beta-gal in NIH3T3, luminescence, 90 h; active compounds read high; concentration not given here
Procedure, shortened: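 Test system: β-gal T. cruzi (Tulahuen C4) inside NIH/3T3 cells / Quantity: 5,000 cells/well / Measured by: luminescence from GalScreen with 0.05% NP40, read after 60 min / Medium: DMEM plus 2% FBS / Measure: parasite load inhibition, % / Reagent: Tulahuen C4 trypomastigotes, 5000/well / Schedule: co-culture of at least 90 h after 3 h attachment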

SMILES | inhibition
COc1cc2ccccc2cc1C(=O)Nc1nc(C)c(C(C)=O)s1 | -2.79%
CCC(=O)Nc1ccc(C(=O)Nc2cccc(OC)c2)cc1 | -19%
C(=N\N1CCN(c2ccccn2)CC1)/C1=C(N2CCOCC2)C(=C/c2ccccc2)/CC1 | -15.4%
Cc1cccc(/C=N/NC(=O)CNc2cccc3ccccc23)n1 | -0.344%
O=C(NNS(=O)(=O)c1ccc([N+](=O)[O-])cc1)C1CCCCC1 | -10.2%
CC(=O)NCCC(=O)Nc1nc(-c2ccc3c(c2)OCCO3)cs1 | -11.7%
CC(Nc1nc(N2CCN(CCO)CC2)nc2ccccc12)c1ccccc1 (stereo not drawn) | -7.35%
COc1ccccc1CNC(=O)COn1nnc2ccc(S(=O)(=O)N3CCOCC3)cc21 | 3.8%
N=c1oc2ccccc2cc1C(=O)NCc1ccccc1 | -12.9%
Cc1cc(C(=O)N/N=C/c2ccccc2[N+](=O)[O-])c(C)o1 | -0.35%
CC(C)Nc1nnc(SC(C)C(=O)N(C)C2CCCCC2)s1 (stereo not drawn) | -3%
COc1ccc(-c2noc(COc3ccc(Cl)c(C)c3)n2)cc1 | -9.09%
COc1ccc(NS(=O)(=O)c2cc(NC(=O)C3CCCCC3)ccc2N2CCOCC2)cc1 | 8.84%
COCCCNC(=S)N(CCN(C)C)Cc1cc2cc3c(cc2[nH]c1=O)OCCO3 | -7.66%
CCN1C(=O)[C@H]2[C@@H](c3ccc(-c4ccc(OC)cc4)cc3)N[C@@](Cc3ccccc3)(C(=O)OC)[C@H]2C1=O | -3.65%
CC(C)(C)N1C(=O)[C@H]2[C@@H](c3ccc(Br)cc3)N3C(=O)N(c4cccc(Cl)c4)C(=O)[C@@]3(C)[C@H]2C1=O | -6.33%
CC(=O)Nc1ccc(Nc2c3ccccc3nc3ccccc23)cc1 | 59.7% (active)
Cc1cccc(N(CC(=O)N=Nc2c(O)[nH]c3ccccc23)S(C)(=O)=O)c1C | 16.1%
O=C(Cn1cnc2cc([N+](=O)[O-])ccc2c1=O)NC(=O)NCc1ccccc1 | 62.3% (active)
O=c1[nH]c(CCl)nc2cc(-c3ccc(Cl)cc3)sc12 | 55.8% (active)
COc1ccc(CN2CC[C@H]3C=CC[C@@H](C(=O)N4CCOCC4)[C@H]3C2=O)cc1OC | 0.915%
COc1ccc(/C=C/C(=O)Nc2c(C)nn(C)c2C)cc1COc1ccc(Br)cc1 | 30.9%
CC(Oc1ccc(Br)cc1)C(=O)NCC(c1ccco1)N1CCCCC1 (stereo not drawn) | -0.255%
O=C(NCCC1=CCCCC1)c1ccc(Cl)c([N+](=O)[O-])c1 | -28%
Cc1ccc(C(=O)NCC(=O)OCc2nnc(-c3ccccc3)o2)cc1 | 0.567%
Cc1cccc(C(=O)c2cccc(C)c2)c1 | -0.776%
CCOc1ncccc1C(=O)NNC(=O)c1cccc(S(=O)(=O)Nc2ccccc2OC)c1 | 0.733%
Cc1nc(N=C(N)N)nc2c(C)cccc12 | 56.5% (active)
